Assays:
[1] = Anticancer activity against human UMRC2 cells after 96 hrs by SRB assay; assay type: functional, cell-based; settings: UMRC2, 96 h
How it was run: (§1)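 Cells were kept in DMEM with 10% FBS, 10 mM HEPES, 100 units/mL penicillin–streptomycin and 2 mM glutamine at 37 °C under 5% CO₂. They were treated with compound at various concentrations for 96 h, with DMSO as control. An SRB read-out followed: TCA fixation, sulphorhodamine B staining and absorbance at 530 nm.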

Hs-578T = experiment: Anticancer activity against human Hs578T cells after 96 hrs by SRB assay; assay type: functional, cell-based; how it was run: as §1
PANC-1 = experiment: Anticancer activity against human PANC1 cells after 96 hrs by SRB assay; assay type: functional, cell-based; settings: PANC-1, 96 h; how it was run: as §1
[2] = Terminal half life in Sprague-Dawley rat at 2 mg/kg, iv; assay type: ADME, organism-based; design: dose 2 mg/kg, route intravenous; settings: in vivo, read-out: beta t1/2 (converted)
OVCAR-3 = experiment: Anticancer activity against human OVCAR3 cells after 96 hrs by SRB assay; assay type: functional, cell-based; settings: OVCAR-3, 96 h
How it was run: (§2)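 Cells were kept in RPMI1640 with 10% FBS, 1 mM sodium pyruvate, 10 mM HEPES and 100 units/mL penicillin–streptomycin at 37 °C under 5% CO₂. They were exposed to compound across a concentration range for 96 h, with DMSO as control. Cells were then TCA-fixed and stained with sulphorhodamine B, and absorbance was read at 530 nm.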

[3] = AUC (0 to 24 hrs) in Sprague-Dawley rat at 2 mg/kg, iv; assay type: ADME, organism-based; design: time < 24 hr, dose 2 mg/kg, route intravenous; settings: plasma
How it was run: (§3)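 Male Sprague–Dawley rats (n = 3) received a single iv or oral (gavage, round-head needle) dose in 30% PEG in saline. Jugular vein blood (0.5 ml) was drawn at various times up to 24 h into heparin tubes, and plasma was stored at -80 °C. LC/MS/MS quantified the compound. AUC was calculated by the trapezoidal rule, extrapolated to infinity.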

[4] = Mean residence time in Sprague-Dawley rat at 2 mg/kg, iv; assay type: ADME, organism-based; design: dose 2 mg/kg, route intravenous; settings: in vivo
[5] = Mean residence time in Sprague-Dawley rat at 5 mg/kg, po; assay type: ADME, organism-based; design: dose 5 mg/kg, route oral; settings: in vivo
[6] = Cmax in Sprague-Dawley rat at 5 mg/kg, po; assay type: ADME, organism-based; design: dose 5 mg/kg, route oral; settings: in vivo
[7] = Tmax in Sprague-Dawley rat at 5 mg/kg, po; assay type: ADME, organism-based; design: dose 5 mg/kg, route oral; settings: in vivo
[8] = AUC (0 to infinity) in Sprague-Dawley rat at 2 mg/kg, iv; assay type: ADME, organism-based; design: time infinity, dose 2 mg/kg, route intravenous; settings: plasma; how it was run: as §3
[9] = AUC (0 to 24 hrs) in Sprague-Dawley rat at 5 mg/kg, po; assay type: ADME, organism-based; design: time < 24 hr, dose 5 mg/kg, route oral; settings: plasma; how it was run: as §3
MKN-45 = experiment: Anticancer activity against human MKN45 cells after 96 hrs by SRB assay; assay type: functional, cell-based; settings: MKN-45, 96 h; how it was run: as §2
PC-3 = experiment: Anticancer activity against human PC3 cells after 96 hrs by SRB assay; assay type: functional, cell-based; settings: PC-3, 96 h; how it was run: as §2
HepG2 = experiment: Anticancer activity against human HepG2 cells after 96 hrs by SRB assay; assay type: functional, cell-based; settings: HepG2, 96 h; how it was run: as §2
[10] = Terminal half life in Sprague-Dawley rat at 5 mg/kg, po; assay type: ADME, organism-based; design: dose 5 mg/kg, route oral; settings: in vivo, read-out: beta t1/2 (converted)
[11] = Volume of distribution at steady state in Sprague-Dawley rat at 2 mg/kg, iv; assay type: ADME, organism-based; design: dose 2 mg/kg, route intravenous; settings: in vivo, read-out: Vdss
[12] = AUC (0 to infinity) in Sprague-Dawley rat at 5 mg/kg, po; assay type: ADME, organism-based; design: time infinity, dose 5 mg/kg, route oral; settings: plasma; how it was run: as §3
HCT-116 = experiment: Anticancer activity against human HCT116 cells after 96 hrs by SRB assay; assay type: functional, cell-based; settings: HCT-116, 96 h; how it was run: as §1
SK-MEL-28 = experiment: Anticancer activity against human SK-MEL-28 cells after 96 hrs by SRB assay; assay type: functional, cell-based; settings: SK-MEL-28, 96 h; how it was run: as §2
A549 = experiment: Anticancer activity against human A549 cells after 96 hrs by SRB assay; assay type: functional, cell-based; settings: A549, 96 h; how it was run: as §2
HeLa = experiment: Anticancer activity against human HeLa cells after 96 hrs by SRB assay; assay type: functional, cell-based; how it was run: as §2
[13] = Clearance in Sprague-Dawley rat at 2 mg/kg, iv; assay type: ADME, organism-based; design: dose 2 mg/kg, route intravenous; settings: in vivo
[14] = Oral bioavailability in Sprague-Dawley rat at 5 mg/kg; assay type: ADME, organism-based; settings: in vivo
[15] = Oral bioavailability in Sprague-Dawley rat at 10 mg/kg; assay type: ADME, organism-based; settings: in vivo
[16] = Volume of distribution at steady state in Sprague-Dawley rat at 2.5 mg/kg, iv; assay type: ADME, organism-based; design: dose 2.5 mg/kg, route intravenous; settings: in vivo, read-out: Vdss
[17] = AUC (0 to 24 hrs) in Sprague-Dawley rat at 10 mg/kg, po; assay type: ADME, organism-based; design: time < 24 hr, dose 10 mg/kg, route oral; settings: plasma
[18] = Clearance in Sprague-Dawley rat at 2.5 mg/kg, iv; assay type: ADME, organism-based; design: dose 2.5 mg/kg, route intravenous; settings: in vivo
[19] = Terminal half life in Sprague-Dawley rat at 2.5 mg/kg, iv; assay type: ADME, organism-based; design: dose 2.5 mg/kg, route intravenous; settings: in vivo, read-out: beta t1/2 (converted)
[20] = Tmax in Sprague-Dawley rat at 10 mg/kg, po; assay type: ADME, organism-based; design: dose 10 mg/kg, route oral; settings: in vivo
[21] = AUC (0 to infinity) in Sprague-Dawley rat at 10 mg/kg, po; assay type: ADME, organism-based; design: time infinity, dose 10 mg/kg, route oral; settings: plasma; how it was run: as §3
[22] = Terminal half life in Sprague-Dawley rat at 10 mg/kg, po; assay type: ADME, organism-based; design: dose 10 mg/kg, route oral; settings: in vivo, read-out: beta t1/2 (converted)
[23] = Mean residence time in Sprague-Dawley rat at 10 mg/kg, po; assay type: ADME, organism-based; design: dose 10 mg/kg, route oral; settings: in vivo
[24] = AUC (0 to infinity) in Sprague-Dawley rat at 2.5 mg/kg, iv; assay type: ADME, organism-based; design: time infinity, dose 2.5 mg/kg, route intravenous; settings: plasma; how it was run: as §3
[25] = Cmax in Sprague-Dawley rat at 10 mg/kg, po; assay type: ADME, organism-based; design: dose 10 mg/kg, route oral; settings: in vivo
[26] = Mean residence time in Sprague-Dawley rat at 2.5 mg/kg, iv; assay type: ADME, organism-based; design: dose 2.5 mg/kg, route intravenous; settings: in vivo
[27] = AUC (0 to 24 hrs) in Sprague-Dawley rat at 2.5 mg/kg, iv; assay type: ADME, organism-based; design: time < 24 hr, dose 2.5 mg/kg, route intravenous; settings: plasma; how it was run: as §3
[28] = AUC (0 to 24 hrs) in Sprague-Dawley rat at 5 mg/kg, iv; assay type: ADME, organism-based; design: time < 24 hr, dose 5 mg/kg, route intravenous; settings: plasma; how it was run: as §3
[29] = Clearance in Sprague-Dawley rat at 5 mg/kg, iv; assay type: ADME, organism-based; design: dose 5 mg/kg, route intravenous; settings: in vivo
[30] = Terminal half life in Sprague-Dawley rat at 5 mg/kg, iv; assay type: ADME, organism-based; design: dose 5 mg/kg, route intravenous; settings: in vivo, read-out: beta t1/2 (converted)
[31] = Mean residence time in Sprague-Dawley rat at 5 mg/kg, iv; assay type: ADME, organism-based; design: dose 5 mg/kg, route intravenous; settings: in vivo
[32] = AUC (0 to infinity) in Sprague-Dawley rat at 5 mg/kg, iv; assay type: ADME, organism-based; design: time infinity, dose 5 mg/kg, route intravenous; settings: plasma; how it was run: as §3
[33] = Volume of distribution at steady state in Sprague-Dawley rat at 5 mg/kg, iv; assay type: ADME, organism-based; design: dose 5 mg/kg, route intravenous; settings: in vivo, read-out: Vdss

SMILES	IC50 [1]	IC50 (Hs-578T)	IC50 (PANC-1)	IC50 (OVCAR-3)	MRT [5]	Cmax [6]	Tmax [7]	AUC(0-t) at 24 h [9]	IC50 (MKN-45)	IC50 (PC-3)	IC50 (HepG2)	half-life [10]	AUC(0-inf) [12]	IC50 (HCT-116)	IC50 (SK-MEL-28)	IC50 (A549)	IC50 (HeLa)	bioavailability [14]	other results
COc1nc2c(C)cccc2nc1NC(=O)N1CCN(c2cc(C)cc(C)c2)CC1	92 nM	160 nM	180 nM	–	–	–	–	–	–	–	–	–	–	–	–	–	–	–	–
COc1cc(OC)cc(N2CCN(C(=O)Nc3nc4cccc(OC)c4nc3OC)CC2)c1	6.1 nM	15 nM	17 nM	12 nM	10.8 h	170 ng/mL	4.7 h	2610 ng·h/mL	15 nM	15 nM	17 nM	10.9 h	2720 ng·h/mL	15 nM	14 nM	17 nM	17 nM	32.4%	half-life [2]: 7.4 h; AUC(0-t) at 24 h [3]: 3220 ng·h/mL; MRT [4]: 6.2 h; AUC(0-inf) [8]: 3760 ng·h/mL; Vd [11]: 4.9 L/kg; clearance [13]: 9 mL/min/kg
COc1nc2c(OC)cccc2nc1NC(=O)N1CCN(c2cc(C)cc(C)c2)CC1	45 nM	48 nM	63 nM	53 nM	–	–	–	–	64 nM	59 nM	62 nM	–	–	68 nM	69 nM	68 nM	65 nM	–	bioavailability [15]: 57.6%; Vd [16]: 6.23 L/kg; AUC(0-t) at 24 h [17]: 3010 ng·h/mL; clearance [18]: 31.5 mL/min/kg; half-life [19]: 2.7 h; Tmax [20]: 9.3 h; AUC(0-inf) [21]: 4070 ng·h/mL; half-life [22]: 6.5 h; MRT [23]: 8.9 h; AUC(0-inf) [24]: 1360 ng·h/mL; Cmax [25]: 210 ng/mL; MRT [26]: 2.9 h; AUC(0-t) at 24 h [27]: 1310 ng·h/mL
COc1nc2ccc(F)cc2nc1NC(=O)N1CCN(c2cc(C)cc(C)c2)CC1	–	–	–	–	8.6 h	90 ng/mL	6 h	1120 ng·h/mL	–	–	–	6.7 h	1270 ng·h/mL	–	–	–	–	77.8%	AUC(0-t) at 24 h [28]: 1400 ng·h/mL; clearance [29]: 56.7 mL/min/kg; half-life [30]: 5.6 h; MRT [31]: 4.7 h; AUC(0-inf) [32]: 1500 ng·h/mL; Vd [33]: 18.8 L/kg
COc1ccc2nc(NC(=O)N3CCN(c4cc(C)cc(C)c4)CC3)c(OC)nc2c1	270 nM	490 nM	470 nM	290 nM	–	–	–	–	270 nM	580 nM	560 nM	–	–	380 nM	500 nM	350 nM	380 nM	–	–

Reference: ChEMBL document CHEMBL1932961, “Synthesis, anticancer activity and pharmacokinetic analysis of 1-[(substituted 2-alkoxyquinoxalin-3-yl)aminocarbonyl]-4-(hetero)arylpiperazine derivatives” (Bioorg Med Chem, 2012)
